Reference: ChEMBL document CHEMBL1123648, “Synthesis, chemical reactivity, and antileukemic activity of 5-substituted 6,7-bis(hydroxymethyl)pyrrolo[1,2-c]thiazole biscarbamates and the corresponding sulfoxides and sulfones” (1987)

Tests used:
[1] = Antileukemic activity against Murine P388 lymphocytic leukemia, body weight difference of the test animals compared to control group A animals at a dose of 100 mg/kg; assay type: functional, Mus musculus; design: unit not given here
Summary of the method: (§1)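 CD2F1 mice implanted intraperitoneally with ascitic fluid carrying ca. 1×10^6 P388 cells, under the NCI protocol. Dosing was intraperitoneal, starting 24 h after inoculation, then every 24 h for five doses in total. The body weight difference of treated mice is taken against untreated controls. Toxicity day survivors are the mice alive at day five out of those tested.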

[2] = Antileukemic activity against Murine P388 lymphocytic leukemia, body weight difference of the test animals compared to control group A animals at a dose of 400 mg/kg; assay type: functional, Mus musculus; summary of the method: as §1
[3] = Antileukemic activity against Murine P388 lymphocytic leukemia, body weight difference of the test animals compared to control group A animals at a dose of 50 mg/kg; assay type: functional, Mus musculus; design: unit not given here; summary of the method: as §1
[4] = Percent increase in life span of test animals compared to untreated tumor-bearing control group A animals at a dose of 200 mg/kg; assay type: functional; conditions: Mus musculus
[5] = Percent increase in life span of test animals compared to untreated tumor-bearing control group A animals at a dose of 50 mg/kg; assay type: functional; conditions: Mus musculus
[6] = Toxicity day survivors expressed as number of animals that survived to day five/ number of test animals under control group A at a dose of 200 mg/kg; 6 survived out of 6; assay type: functional, Mus musculus
[7] = Percent increase in life span of test animals compared to untreated tumor-bearing control group A animals at a dose of 400 mg/kg; assay type: functional; conditions: Mus musculus
[8] = Antileukemic activity against Murine P388 lymphocytic leukemia, body weight difference of the test animals compared to control group A animals at a dose of 25 mg/kg; assay type: functional, Mus musculus; design: unit not given here; summary of the method: as §1
[9] = Toxicity day survivors expressed as number of animals that survived to day five/ number of test animals under control group A at a dose of 400 mg/kg; 6 survived out of 6; assay type: functional, Mus musculus
[10] = Toxicity day survivors expressed as number of animals that survived to day five/ number of test animals under control group A at a dose of 50 mg/kg; 6 survived out of 6; assay type: functional, Mus musculus
[11] = Antileukemic activity against Murine P388 lymphocytic leukemia, body weight difference of the test animals compared to control group A animals at a dose of 200 mg/kg; assay type: functional, Mus musculus; summary of the method: as §1
[12] = Percent increase in life span of test animals compared to untreated tumor-bearing control group A animals at a dose of 25 mg/kg; assay type: functional; conditions: Mus musculus
[13] = Percent increase in life span of test animals compared to untreated tumor-bearing control group A animals at a dose of 100 mg/kg; assay type: functional; conditions: Mus musculus
[14] = Toxicity day survivors expressed as number of animals that survived to day five/ number of test animals under control group A at a dose of 100 mg/kg; 6 survived out of 6; assay type: functional, Mus musculus
[15] = Toxicity day survivors expressed as number of animals that survived to day five/ number of test animals under control group A at a dose of 25 mg/kg; 6 survived out of 6; assay type: functional, Mus musculus
[16] = tested on: P388; test: Log cell population relative to cell population at the beginning of treatment compared to control group A at a dose of 200 mg/kg; assay type: functional, Mus musculus
[17] = tested on: P388; test: Log cell population relative to cell population at the beginning of treatment compared to control group A at a dose of 100 mg/kg; assay type: functional, Mus musculus
[18] = Toxicity day survivors expressed as number of animals that survived to day five/ number of test animals under control group A at a dose of 400 mg/kg; 3 survived out of 6; assay type: functional, Mus musculus
[19] = tested on: P388; test: Log cell population relative to cell population at the beginning of treatment compared to control group A at a dose of 50 mg/kg; assay type: functional, Mus musculus
[20] = Percent increase in life span of test animals compared to untreated tumor-bearing control group A animals at a dose of 6.25 mg/kg; assay type: functional; conditions: Mus musculus
[21] = Antileukemic activity against Murine P388 lymphocytic leukemia, body weight difference of the test animals compared to control group A animals at a dose of 6.25 mg/kg; assay type: functional, Mus musculus; summary of the method: as §1
[22] = tested on: P388; test: Log cell population relative to cell population at the beginning of treatment compared to control group A at a dose of 25 mg/kg; assay type: functional, Mus musculus
[23] = tested on: P388; test: Log cell population relative to cell population at the beginning of treatment compared to control group A at a dose of 6.25 mg/kg; assay type: functional, Mus musculus
[24] = Toxicity day survivors expressed as number of animals that survived to day five/ number of test animals under control group A at a dose of 100 mg/kg; 3 survived out of 6; assay type: functional, Mus musculus
[25] = Antileukemic activity against Murine P388 lymphocytic leukemia, body weight difference of the test animals compared to control group A animals at a dose of 12.5 mg/kg; assay type: functional, Mus musculus; summary of the method: as §1
[26] = Toxicity day survivors expressed as number of animals that survived to day five/ number of test animals under control group A at a dose of 50 mg/kg; 5 survived out of 6; assay type: functional, Mus musculus
[27] = Toxicity day survivors expressed as number of animals that survived to day five/ number of test animals under control group A at a dose of 6.25 mg/kg; assay type: functional, Mus musculus
[28] = Toxicity day survivors expressed as number of animals that survived to day five/ number of test animals under control group A at a dose of 12.5 mg/kg; 6 survived out of 6; assay type: functional, Mus musculus
[29] = Percent increase in life span of test animals compared to untreated tumor-bearing control group A animals at a dose of 12.5 mg/kg; assay type: functional; conditions: Mus musculus
[30] = tested on: P388; test: Log cell population relative to cell population at the beginning of treatment compared to control group A at a dose of 12.5 mg/kg; assay type: functional, Mus musculus
[31] = Percent increase in life span of test animals compared to untreated tumor-bearing control group C animals at a dose of 50 mg/kg; assay type: functional; conditions: Mus musculus
[32] = Toxicity day survivors expressed as number of animals that survived to day five/ number of test animals under control group C at a dose of 100 mg/kg; 6 survived out of 6; assay type: functional, Mus musculus
[33] = Antileukemic activity against Murine P388 lymphocytic leukemia, body weight difference of the test animals compared to control group C animals at a dose of 50 mg/kg; assay type: functional, Mus musculus; design: unit not given here; summary of the method: as §1
[34] = tested on: P388; test: Log cell population relative to cell population at the beginning of treatment compared to control group C at a dose of 25 mg/kg; assay type: functional, Mus musculus
[35] = Percent increase in life span of test animals compared to untreated tumor-bearing control group C animals at a dose of 25 mg/kg; assay type: functional; conditions: Mus musculus
[36] = tested on: P388; test: Log cell population relative to cell population at the beginning of treatment compared to control group C at a dose of 100 mg/kg; assay type: functional, Mus musculus
[37] = Toxicity day survivors expressed as number of animals that survived to day five/ number of test animals under control group C at a dose of 200 mg/kg; 6 survived out of 6; assay type: functional, Mus musculus
[38] = Antileukemic activity against Murine P388 lymphocytic leukemia and toxicity day survivors expressed as number of animals that survived to day five/ number of test animals under control group C at a dose of 50 mg/kg; 6 survived out of 6; assay type: functional, Mus musculus
[39] = tested on: P388; test: Log cell population relative to cell population at the beginning of treatment compared to control group C at a dose of 50 mg/kg; assay type: functional, Mus musculus
[40] = Antileukemic activity against Murine P388 lymphocytic leukemia, body weight difference of the test animals compared to control group C animals at a dose of 100 mg/kg; assay type: functional, Mus musculus; design: unit not given here; summary of the method: as §1
[41] = Toxicity day survivors expressed as number of animals that survived to day five/ number of test animals under control group C at a dose of 25 mg/kg; 6 survived out of 6; assay type: functional, Mus musculus
[42] = Antileukemic activity against Murine P388 lymphocytic leukemia, body weight difference of the test animals compared to control group C animals at a dose of 25 mg/kg; assay type: functional, Mus musculus; summary of the method: as §1
[43] = Percent increase in life span of test animals compared to untreated tumor-bearing control group C animals at a dose of 100 mg/kg; assay type: functional; conditions: Mus musculus
[44] = Antileukemic activity against Murine P388 lymphocytic leukemia, body weight difference of the test animals compared to control group C animals at a dose of 200 mg/kg; assay type: functional, Mus musculus; summary of the method: as §1

CC(C)NC(=O)OCc1c(COC(=O)NC(C)C)c(-c2ccc(Cl)c(Cl)c2)n2c1CSC2
BWD [1]: -0.9
BWD [2]: -1.3
BWD [3]: -1.3
ILS at 200 mg/kg [4]: -12%
ILS at 50 mg/kg [5]: -12%
TDS [6]: 6
ILS at 400 mg/kg [7]: -11%
BWD [8]: -1.3
TDS [9]: 6
TDS [10]: 6
BWD [11]: -1.7
ILS at 25 mg/kg [12]: -9%
ILS at 100 mg/kg [13]: -13%
TDS [14]: 6
TDS [15]: 6

Cc1c(COC(=O)NC(C)C)c(COC(=O)NC(C)C)c2n1C[S+]([O-])C2 (stereo not given)
BWD [1]: -0.1
BWD [2]: -4.5
KE [16]: 3.94
BWD [3]: -0.6
ILS at 200 mg/kg [4]: 76%
ILS at 50 mg/kg [5]: 26%
KE [17]: -0.08
TDS [6]: 6
TDS [10]: 6
BWD [11]: -2.6
TDS [18]: 3
KE [19]: -0.69
ILS at 100 mg/kg [13]: 32%
TDS [14]: 6

Cc1c(COC(=O)NC(C)C)c(COC(=O)NC(C)C)c2n1CSC2
BWD [1]: -4.9
ILS at 6.25 mg/kg [20]: 54%
BWD [21]: -1.3
KE [22]: 2.61
BWD [3]: -3.5
KE [23]: 1.27
TDS [24]: 3
BWD [25]: -1.9
TDS [6]: 0
BWD [8]: 1.9
TDS [26]: 5
TDS [27]: 6
ILS at 25 mg/kg [12]: 73%
TDS [28]: 6
ILS at 12.5 mg/kg [29]: 42%
KE [30]: 0.4
TDS [15]: 6

CNC(=O)OCc1c(COC(=O)NC)c2n(c1C)CS(=O)(=O)C2
ILS at 50 mg/kg [31]: 40%
TDS [32]: 6
BWD [33]: 0.6
KE [34]: -0.05
ILS at 25 mg/kg [35]: 22%
KE [36]: 0.33
TDS [37]: 6
TDS [38]: 6
KE [39]: 0.03
BWD [40]: -2.5
TDS [41]: 6
BWD [42]: 0.3
ILS at 100 mg/kg [43]: 104%
BWD [44]: -2.1
